According to ChEMBL document CHEMBL5303300, “EUbOPEN Chemogenomics Library - Multiplex” (2023):
Values joined by “and” are separate entries in the source; they are usually repeats but may differ in a detail not shown here. Identical values can stand only once.

What was measured:
[1] = system: Fibroblast; assay: Multiplex assay against human fibroblast; assay type: toxicity, cell-based; details: number of replicates 2
Outline: (§1)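 Per cents of healthy-nucleus cells form the tubulin, mitochondrial-mass and membrane-permeability phenotype values. Live cells were stained at seeding with Hoechst33342, BioTracker Green Microtubule Cytoskeleton Dye, MitoTracker Red and Annexin V Alexa Fluor 680. After compound addition they were imaged on a CQ1 microscope at 37°C and 5% CO2, and CellPathfinder machine-learning gating split them into Hoechst high-intensity objects or normal cells, normal cells into healthy, pyknosed or fragmented nuclei, and pyknosed cells into mitotic or apoptotic.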

[2] = system: HEK-293T; assay: Multiplex assay against HEK293T; assay type: toxicity, cell-based; details: human, number of replicates 2; outline: as §1
[3] = 12 h, 1 µM, compound concentration 1 uM
[4] = 12 h, 10 µM, compound concentration 10 uM
[5] = 24 h, 1 µM, compound concentration 1 uM
[6] = 24 h, 10 µM, compound concentration 10 uM
[7] = 48 h, 1 µM, compound concentration 1 uM
[8] = 48 h, 10 µM, compound concentration 10 uM

COc1ccc2cc(S(=O)(=O)N[C@H](CC(=O)N[C@H](Cc3ccc(CN4[C@H](C)CCC[C@@H]4C)cc3)C(=O)N(C)C(C)C)c3ccc4c(c3)OCO4)ccc2c1.Cl
Population Apoptotic (%) [1, 3]: 31% and 54% | Population Fragmented Nuclei (%) [1, 3]: 17% and 21% | Population Healthy Nuclei (%) [1, 3]: 61% and 62% | Population Hoechst High Intensity Objects (%) [1, 3]: 0% | Population Membrane Permeable-Phenotype (%) [1, 3]: 6% and 11% | Population Mitochondria Different-Phenotype (%) [1, 3]: 2% and 1% | Population Mitotic Cells (%) [1, 3]: 68% and 45% | Population Normal (%) [1, 3]: 100% | Population Pyknosed Nuclei (%) [1, 3]: 20% and 16% | Population Tubulin-Different-Phenotype (%) [1, 3]: 66% and 52% | Total Cell Count [1, 3]: 155 and 275 | Population Apoptotic (%) [1, 4]: 57% and 44% | Population Fragmented Nuclei (%) [1, 4]: 26% and 14% | Population Healthy Nuclei (%) [1, 4]: 52% and 66% | Population Hoechst High Intensity Objects (%) [1, 4]: 0% | Population Membrane Permeable-Phenotype (%) [1, 4]: 20% and 17% | Population Mitochondria Different-Phenotype (%) [1, 4]: 21% and 16% | Population Mitotic Cells (%) [1, 4]: 42% and 55% | Population Normal (%) [1, 4]: 99% | Population Pyknosed Nuclei (%) [1, 4]: 20% and 19% | Population Tubulin-Different-Phenotype (%) [1, 4]: 97% and 84% | Total Cell Count [1, 4]: 160 and 258 | Population Apoptotic (%) [1, 5]: 43% and 66% | Population Fragmented Nuclei (%) [1, 5]: 25% and 28% | Population Healthy Nuclei (%) [1, 5]: 61% and 59% | Population Hoechst High Intensity Objects (%) [1, 5]: 0% | Population Membrane Permeable-Phenotype (%) [1, 5]: 0% and 5% | Population Mitochondria Different-Phenotype (%) [1, 5]: 12% and 10% | Population Mitotic Cells (%) [1, 5]: 56% and 33% | Population Normal (%) [1, 5]: 100% | Population Pyknosed Nuclei (%) [1, 5]: 13% and 12% | Population Tubulin-Different-Phenotype (%) [1, 5]: 64% and 56% | Total Cell Count [1, 5]: 171 and 286 | Population Apoptotic (%) [1, 6]: 80% | Population Fragmented Nuclei (%) [1, 6]: 20% and 16% | Population Healthy Nuclei (%) [1, 6]: 56% and 57% | Population Hoechst High Intensity Objects (%) [1, 6]: 1% and 0% | Population Membrane Permeable-Phenotype (%) [1, 6]: 14% and 7% | Population Mitochondria Different-Phenotype (%) [1, 6]: 42% and 56% | Population Mitotic Cells (%) [1, 6]: 19% and 20% | Population Normal (%) [1, 6]: 98% and 99% | Population Pyknosed Nuclei (%) [1, 6]: 23% and 25% | Population Tubulin-Different-Phenotype (%) [1, 6]: 93% and 92% | Total Cell Count [1, 6]: 159 and 220 | Population Apoptotic (%) [1, 7]: 77% and 72% | Population Fragmented Nuclei (%) [1, 7]: 36% and 29% | Population Healthy Nuclei (%) [1, 7]: 53% and 64% | Population Hoechst High Intensity Objects (%) [1, 7]: 0% | Population Membrane Permeable-Phenotype (%) [1, 7]: 2% and 3% | Population Mitochondria Different-Phenotype (%) [1, 7]: 9% and 7% | Population Mitotic Cells (%) [1, 7]: 22% and 27% | Population Normal (%) [1, 7]: 99% and 100% | Population Pyknosed Nuclei (%) [1, 7]: 9% and 5% | Population Tubulin-Different-Phenotype (%) [1, 7]: 28% and 50% | Total Cell Count [1, 7]: 326 and 194 | Population Apoptotic (%) [1, 8]: 88% and 86% | Population Fragmented Nuclei (%) [1, 8]: 24% and 18% | Population Healthy Nuclei (%) [1, 8]: 62% and 65% | Population Hoechst High Intensity Objects (%) [1, 8]: 5% and 9% | Population Membrane Permeable-Phenotype (%) [1, 8]: 8% and 10% | Population Mitochondria Different-Phenotype (%) [1, 8]: 46% and 55% | Population Mitotic Cells (%) [1, 8]: 11% and 13% | Population Normal (%) [1, 8]: 94% and 90% | Population Pyknosed Nuclei (%) [1, 8]: 12% and 15% | Population Tubulin-Different-Phenotype (%) [1, 8]: 87% and 83% | Total Cell Count [1, 8]: 138 and 202 | Population Apoptotic (%) [2, 3]: 40% and 62% | Population Fragmented Nuclei (%) [2, 3]: 2% and 1% | Population Healthy Nuclei (%) [2, 3]: 85% and 84% | Population Hoechst High Intensity Objects (%) [2, 3]: 5% and 6% | Population Membrane Permeable-Phenotype (%) [2, 3]: 5% | Population Mitochondria Different-Phenotype (%) [2, 3]: 29% and 26% | Population Mitotic Cells (%) [2, 3]: 59% and 37% | Population Normal (%) [2, 3]: 94% and 93% | Population Pyknosed Nuclei (%) [2, 3]: 11% and 13% | Population Tubulin-Different-Phenotype (%) [2, 3]: 86% and 85% | Total Cell Count [2, 3]: 531 and 472 | Population Apoptotic (%) [2, 4]: 76% and 70% | Population Fragmented Nuclei (%) [2, 4]: 1% and 3% | Population Healthy Nuclei (%) [2, 4]: 82% and 83% | Population Hoechst High Intensity Objects (%) [2, 4]: 10% and 9% | Population Membrane Permeable-Phenotype (%) [2, 4]: 1% and 4% | Population Mitochondria Different-Phenotype (%) [2, 4]: 82% and 70% | Population Mitotic Cells (%) [2, 4]: 23% and 29% | Population Normal (%) [2, 4]: 89% and 90% | Population Pyknosed Nuclei (%) [2, 4]: 15% and 12% | Population Tubulin-Different-Phenotype (%) [2, 4]: 85% and 82% | Total Cell Count [2, 4]: 395 and 352 | Population Apoptotic (%) [2, 5]: 52% and 56% | Population Fragmented Nuclei (%) [2, 5]: 5% | Population Healthy Nuclei (%) [2, 5]: 86% and 83% | Population Hoechst High Intensity Objects (%) [2, 5]: 6% and 9% | Population Membrane Permeable-Phenotype (%) [2, 5]: 4% | Population Mitochondria Different-Phenotype (%) [2, 5]: 19% and 22%
